This excerpt belongs to a sample that is enriched for hits.
UPR CHOP act – activators of apoptotic arm of unfolded protein response (CHOP). CHO-CHOP luciferase reporter, UPR activation, luminescence; percent of tunicamycin response over DMSO baseline. activation, % at 10 µM. 330,000 tested, 0.34% active. AID 449763;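 active means at 10 µM dose, activation of 40% or more, normalized to positive control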;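 further: 100% = tunicamycin at 10 µg/mL and 0% = DMSO alone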
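System: CHO-CHOP luciferase reporter cell line; amount: 500 cells/well; buffer or medium: F12 medium containing 10% fetal bovine serum; incubation: 6 h compound exposure at 37 °C after overnight seeding; measured by: luciferase luminescence after 10 min with Steady-Glo reagent; evaluation: % reporter activation, DMSO baseline versus tunicamycin full activation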
UPR XBP1 act – activators of adaptive arm of unfolded protein response (XBP1); CHO-XBP1 luciferase reporter, IRE1-XBP1 UPR activation, luminescence; percent of tunicamycin response, DMSO as zero; activation, % at 20 µM; 330,000 tested, 0.33% active;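 active means versus positive control, 20 µM dose yields 30% or more activation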;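 further: 100% = tunicamycin at 10 µg/mL and 0% = DMSO only wells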
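assay system = CHO-XBP1 luciferase reporter cells | amount = 1000 cells/well | buffer or medium = F12 plus 10% FBS | compound dosing = single point, 20 µM final compound, 1% DMSO | incubation = 16-18 h cell attachment at 37 °C, then 6 h compound exposure | detection = Steady-Glo luminescence read | controls = tunicamycin 10 µg/mL and vehicle-only wells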
GAA850 FXN act – frataxin GAA850 promoter activation | HEK293 lucGAA850 FXN promoter luciferase reporter, 24 h; percent of 10 µM SAHA response | AID 540364 | 360,000 tested, 0.56% active | activation, % at 6 µM;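 active means activation above the average of all compounds screened plus 3 SD, cutoff fixed separately per campaign, cut at about 7.5% in these data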;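 further: 0% = DMSO wells and 100% = 10 µM SAHA wells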
CHOP inhibitor – inhibitors of CHOP induction in ER stress response; CHO-K1 CHOP-promoter luciferase, tunicamycin-induced, 15-18 h; inhibition, % at 10 µM; 220,000 tested, 3.8% active; AID 2732;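 active means compounds that reduced the stress-induced luciferase reporter signal by more than about 70% of percent inhibition, limit read from the data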;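 further: 0% = tunicamycin plus vehicle and 100% = wells without tunicamycin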
GAA30 counter – GAA30 FXN promoter activation counter-screen | shares compounds with GAA850 FXN act | HEK293 lucGAA30 FXN promoter luciferase, 24 h; DMSO = 0%, 5 µM ipriflavone = 100% | activation, % at 6 µM | 1,900 tested, 66% active;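 active means mean activation above the mean of solvent-only control wells plus 3 SD, cut at about 22% in these data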;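 further: counterscreen of GAA850 promoter hits where activity marks nonselective or luminescence artifacts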
GAA850 confirm – confirmation of GAA850 frataxin (FXN) promoter activators; 1,900 tested, 86% active; activation, % at 6 µM; shares compounds with GAA850 FXN act; HEK293 lucGAA850 FXN promoter luciferase reporter, 24 h; 100% = activation by SAHA;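 active means mean activation above a set limit taken from the primary screen, cut at about 8% in these data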;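 further: 0% = DMSO wells and 100% = 10 µM SAHA wells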
The depositor's hits bear a star; nt = no result shown.

SMILES	UPR CHOP act	UPR XBP1 act	GAA850 FXN act	CHOP inhibitor	GAA30 counter	GAA850 confirm
Clc1nc(-c2cccnc2)nc2scc(-c3ccccc3)c12	5	17	8.1*	39	97*	31*
Cc1ccc(S(=O)(=O)N2CCCC(C(=O)NCCc3ccc(Cl)cc3)C2)cc1 (configuration not stated)	nt	nt	-2	nt	nt	nt
O=c1c2ccccc2nc(SCc2nc3ccccc3s2)n1CCCO	8	16	14*	0	102*	43*
CC(C)[C@@H](C(=O)N[C@@H](CCc1ccc(O)cc1)C(=O)O)N(C)C(=O)[C@H](CO)NC(=O)[C@@H](O)[C@H](N)CCCCCCCCl	nt	nt	-1	nt	nt	nt
CCOC(=O)c1cnc(SCc2ccc(C)cc2)nc1N	5	1	7.8*	-9	86*	27*
Cc1cccc(N2C(=O)N3[C@H](c4ccc(Br)cc4)[C@@H]4C(=O)N(C(C)(C)C)C(=O)[C@@H]4[C@]3(Cc3ccc(Cl)cc3)C2=O)c1	3	-1	10*	nt	18	17*
O=C(NC(c1ccc(-c2ccccc2)cc1)c1cnccn1)C1CCN(CCOc2ccc(F)cc2)CC1 (configuration not stated)	nt	nt	-1	nt	nt	nt
CCC[C@H]1CN(c2ccccc2)C(=O)[C@@H]1CC(=O)NC	nt	nt	1	nt	nt	nt
CCOP(=O)(Nc1cccc2oc(=O)c3ccccc3c12)OCC	nt	nt	7.8*	nt	25*	18*
CCN1C(=O)[C@H]2[C@@H](c3ccc(C)cc3)N3C(=O)N(c4ccc(C)cc4)C(=O)[C@@]3(Cc3ccccc3)[C@H]2C1=O	2	-1	-7	nt	nt	nt
CN(C)c1nc(N)nc(CSc2nc3cc(Cl)ccc3o2)n1	7	8	8.3*	77*	48*	27*
Nc1ccn([C@@H]2O[C@H](CN=C3NS(=O)(=O)c4ccccc43)[C@@H](O)[C@H]2O)c(=O)n1	nt	nt	0	nt	nt	nt
Cc1c(C)c2ccc(OCC(=O)NCCc3c[nH]c4ccccc34)cc2oc1=O	nt	nt	0	nt	nt	nt
CCCS(=O)(=O)NC(=O)C1(C)CCN(C(=O)c2ccco2)C1 (configuration not stated)	nt	nt	-1	nt	nt	nt
COc1cc(/C=C2\CC/C(=C\c3cc(OC)c(OC)c(OC)c3)C2=O)cc(OC)c1OC	0	-2	4	15	nt	nt
CN(/N=C/c1ccncc1)c1cnc2ccccc2n1	3	6	9.6*	2	105*	29*
O=C1NCCN1Cc1ccccc1	9	-1	8.6*	25	20	5
CC1CCCCN1C(=O)Cn1c(=O)n(-c2ccc(F)cc2)c(=O)c2sccc21 (configuration not stated)	0	3	1	6	nt	nt
C/C(=N\Nc1ccc(F)cc1F)c1ccc(F)cc1	0	-2	nt	-3	nt	nt
Clc1nc2sccn2c1/C=N/n1cnc2ccccc21	1	6	9.1*	-24	82*	32*
CCOc1ccc2nc(SCC(=O)c3cccs3)sc2c1	6	5	8.6*	18	102*	29*
Cc1ccnc(SCc2nc3ccccc3s2)n1	4	6	8.3*	-23	104*	31*
O=C(O)c1cc(-c2c[nH]c3ccccc23)nc2ccc3ccccc3c12	0	1	3	-20	nt	nt
C[C@@H]1CN([C@H](C)CO)C(=O)CCCn2cc(nn2)CO[C@H]1CN(C)C(=O)Nc1ccc2c(c1)OCCO2	nt	nt	-3	nt	nt	nt
O=C(Nc1ccccc1Cl)c1ccccc1CC(O)(c1ccccc1)c1ccccc1	nt	nt	14*	nt	9	12*
SMILES	UPR CHOP act	UPR XBP1 act	GAA850 FXN act	CHOP inhibitor	GAA30 counter	GAA850 confirm
CC1(Cc2ccc(C(F)(F)F)nc2)C(=O)Nc2cc(-c3ccccc3Cl)ccc21 (configuration not stated)	nt	nt	14*	nt	12	14*
O=C1[C@H]2[C@@H](c3ccc(F)cc3)N3C(=O)N(c4cccc(F)c4)C(=O)[C@@]3(Cc3ccccc3)[C@H]2C(=O)N1C1CCCCC1	-1	-1	11*	nt	28*	14*
CCCC(=O)NC(=S)Nc1cccc(Cl)c1N1CCCCC1	1	7	3	41	nt	nt
CC[C@]12c3[nH]c4ccccc4c3CCN1C(=O)C(CC(=O)NCC13CC4CC(CC(C4)C1)C3)C[C@@H]2C(=O)N1CCN(C(=O)C2CC2)CC1 (some centres not stated)	4	5	9.0*	nt	-10	3
Cc1ccc(Cn2c(/C=C/c3ccco3)nc3ccccc32)cc1	9	4	8.0*	44	109*	44*
Cc1cc(C)n2nc(-c3cccc(Br)c3)cc2n1	5	4	9.1*	nt	107*	44*
Cc1ccc(/C=C/c2nc3ccccc3[nH]2)o1	4	1	8.9*	4	114*	38*
O=C(NCCc1ccc(Cl)cc1)C1CCC(CNc2c(N3CCCCC3)c(=O)c2=O)CC1 (configuration not stated)	1	-1	16*	9	28*	5
Cc1ccc(S(=O)(=O)N2C[C@H]3[C@H]4C(=O)N(c5ccccc5)C(=O)[C@H]4C[C@H](OC(=O)Nc4cccs4)[C@@]3(O)C2)cc1	nt	nt	0	nt	nt	nt
COc1ccc(CNC(=O)c2cn(Cc3ccc(S(=O)(=O)N(C)C)cc3)c(=O)s2)cc1	nt	nt	-2	nt	nt	nt
Cc1cc(/C=C2\NC(=S)N(C)C2=O)ccc1N1CCCC1	3	4	7.6*	-10	107*	50*
Cc1c(CCC(=O)NCC(=O)O)c(=O)oc2cc3occ(-c4ccccc4)c3cc12	-1	-4	9.4*	nt	2	1
CCN(CC)C(=S)SSC(=S)N(CC)CC	158*	-3	20*	1	-117	-34
CC(=O)OCCSc1c(-c2ccccc2)c2cc(Cl)ccc2[nH]c1=O	-1	-1	3	49	nt	nt
Cc1cc(Cl)ccc1OCC(=O)N1CCCN(C(=O)COc2ccc(Cl)cc2C)CC1	3	-5	9.4*	26	11	7
NNc1nc2c(-c3ccc(Cl)cc3)nnn2c2ccccc12	8	1	8.2*	91*	129*	37*
O=c1oc2ccc(Br)cc2cc1-c1nc2ccccc2o1	1	2	-2	36	nt	nt
CC(C)=CCC/C(C)=C/C=N/NC(=O)c1ccccc1[N+](=O)[O-]	0	-1	8.6*	64	17	5
CCN1CCN(c2cc3c(nn2)Oc2ccccc2N3C)CC1	2	-3	8.4*	-22	140*	42*
CC(Cc1ccccc1)Nc1ncnc2c1ncn2C1OC(CO)C(O)C1O (configuration not stated)	0	-2	8.7*	nt	55*	25*
COC(=O)c1ccc(/C=C/c2nc3ccccc3c(=O)[nH]2)cc1	-3	-11	5	nt	nt	nt
